According to ChEMBL document CHEMBL4190353, “Synthesis, structure-activity relationships and preliminary mechanism of action of novel water-soluble 4-quinolone-3-carboxamides as antiproliferative agents” (Eur J Med Chem, 2017):
Activity calls are given as the source filed them. No cut-off for these calls is given here.

Assays:
[1] = test system: HCT-116; test: Induction of apoptosis in human HCT116 cells assessed as early apoptotic cells level pre-incubated with 20 uM pan-caspase inhibitor Z-VAD-FMK for 5 hrs followed by compound addition and further incubated for 48 hrs by Annexin V-FITC/PI staining based cytometry (reference value: 1.1%); assay type: functional; design: scale not given: the % may be the effect or the level left
[2] = test system: HCT-116; test: Induction of apoptosis in Bax-/- human HCT116 cells assessed as increase in cleaved PARP level incubated for 48 hrs by Western blot method; assay type: functional, cell-based
How it was run: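 Lysates were made in SDS buffer (2% SDS, 50 mM Tris-HCl pH 6.8) and quantified by BCA. Equal protein was run on 10% SDS-PAGE and transferred to PVDF. Membranes were blocked in 5% milk, probed overnight at 4 °C for cleaved PARP (1:1000) with GAPDH (1:5000), and detected with HRP secondary antibody and ECL.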

[3] = test system: HCT-116; test: Induction of apoptosis in Bax-/- human HCT116 cells assessed as necrotic cells level incubated for 48 hrs by Annexin V-FITC/PI staining based cytometry (reference value: 0.2%); assay type: functional
How it was run: (§1)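 Cells were plated at 5×10^5 per well and treated once 80% confluent. After trypsinisation and two washes in ice-cold PBS (pH 7.4), cells were stained with Annexin V-FITC and PI for 15 min at room temperature in the dark. Analysis was by flow cytometry. The legend gives vehicle or 4 µM for the p53-/- and Bax-/- lines.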

[4] = test system: HCT-116; test: Induction of apoptosis in Bax-/- human HCT116 cells assessed as early apoptotic cells level at 4 uM incubated for 48 hrs by Annexin V-FITC/PI staining based cytometry (reference value: 4.4%); assay type: functional; how it was run: as §1
[5] = test system: HCT-116; test: Induction of apoptosis in human HCT116 cells assessed as viable cells level incubated for 48 hrs by Annexin V-FITC/PI staining based cytometry (reference value: 98.7%); assay type: functional

CCN(CC)CCCNC(=O)c1cn(CCCc2ccccc2)c2cc(Cl)ccc2c1=O.Cl
Activity [1]: 14.2% | Activity [2]: Active | Activity [3]: 0.2% | Activity [4]: 25.6% | Activity [5]: 62.5%
